Data published in ChEMBL document CHEMBL2057084, “Discovery of benzylisothioureas as potent divalent metal transporter 1 (DMT1) inhibitors” (Bioorg Med Chem Lett, 2012).
Activity calls are given as the source filed them. The rule behind the calls is not given here.

How the values were obtained:
[1] = Apparent permeability across apical to basolateral side in human Caco2 cells; type: ADME, cell-based; conditions: Caco-2
Outline: (§1)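 Caco-2 cell monolayers; apparent permeability measured in both directions (apical→basolateral and basolateral→apical); […].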

[2] = Apparent permeability across basolateral to apical side in human Caco2 cells; type: ADME, cell-based; conditions: Caco-2; outline: as §1
[3] = Inhibition of human DMT1B-IRE expressed in CHO cells assessed as blockage of ferrous influx after 20 mins by calcein fluorescence quenching method; type: cell-based
Outline: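 Calcein fluorescence quench assay for DMT1 (conditions detailed in supplementary data); IC50s are the average of at least two independent determinations.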

[4] = target: T1, Natural resistance-associated macrophage protein 1 (Homo sapiens, UniProt P49279); assay: Inhibition of NRAMP1 expressed in CHO cells; type: cell-based
T1 sequence (P49279 whole entry): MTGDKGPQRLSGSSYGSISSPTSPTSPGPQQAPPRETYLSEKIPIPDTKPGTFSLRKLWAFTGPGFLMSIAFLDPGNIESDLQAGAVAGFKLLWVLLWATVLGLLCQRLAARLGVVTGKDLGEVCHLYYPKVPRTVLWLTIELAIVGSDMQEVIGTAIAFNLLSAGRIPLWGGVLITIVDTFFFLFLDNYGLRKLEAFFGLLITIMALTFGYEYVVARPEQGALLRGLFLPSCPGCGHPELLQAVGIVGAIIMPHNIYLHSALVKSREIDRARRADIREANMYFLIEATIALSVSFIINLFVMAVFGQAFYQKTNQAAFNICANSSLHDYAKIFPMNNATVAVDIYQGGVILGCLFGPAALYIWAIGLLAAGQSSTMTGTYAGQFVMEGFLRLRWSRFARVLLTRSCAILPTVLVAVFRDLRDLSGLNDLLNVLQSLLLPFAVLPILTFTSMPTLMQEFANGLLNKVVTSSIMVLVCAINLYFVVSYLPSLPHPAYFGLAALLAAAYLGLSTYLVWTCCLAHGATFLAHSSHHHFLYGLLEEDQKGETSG

Rattus norvegicus [5] = assay: Inhibition of intestinal iron uptake in acute weanling rat model of iron hyperabsorption assessed as decrease of serum iron level at 50 mg/kg, po administered after 1 hr post iron challenge; type: functional, organism-based; set-up: dose 50 mg/kg
Outline: (§2)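 Anemic conscious rats ([…], serum iron <50 µg/dL); test article dosed po in 5% DMSO, 10% EtOH, 30% PEG400, 35% propylene glycol, 20% water; 1 h later oral challenge of 1 mg/kg Fe2+ as ferrous sulfate; serum iron measured 1 h after challenge; 8 animals per group, mean ± SEM; one-way ANOVA with Dunnett's test versus vehicle group.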

Rattus norvegicus [6] = assay: Inhibition of intestinal iron uptake in po dosed acute weanling rat model of iron hyperabsorption assessed as decrease of serum iron level administered after 1 hr post iron challenge; type: functional, organism-based; outline: as §2
Rattus norvegicus [7] = assay: Toxicity in acute weanling rat model at 25 to 50 mg/kg, po; type: organism-based; set-up: dose 25-50 mg/kg, route oral; conditions: in vivo
Outline: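 Rats in the acute iron hyperabsorption study (anemic, conscious) dosed po at 25 or 50 mg/kg in 5% DMSO, 10% EtOH, 30% PEG400, 35% propylene glycol, 20% water; clinical observations recorded during the study.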

Rattus norvegicus [8] = assay: Inhibition of intestinal iron uptake in acute weanling rat model of iron hyperabsorption assessed as decrease of serum iron level at 50 mg/kg, po administered after 1 hr post iron challenge relative to control; type: functional; outline: as §2
Rattus norvegicus [9] = assay: Inhibition of intestinal iron uptake in acute weanling rat model of iron hyperabsorption assessed as decrease of serum iron level at 25 mg/kg, po administered after 1 hr post iron challenge; type: functional, organism-based; set-up: dose 25 mg/kg; outline: as §2

Work on `Br.N=C(N)SCc1cccc2c1C(=O)c1c(CSC(=N)N)cccc1-2` yielded a Papp A→B [1] of 0.4 ×10⁻⁶ cm/s, a Papp B→A [2] of 0.3 ×10⁻⁶ cm/s and an IC50 [3] of 580 nM. It also gave an IC50 [4] greater than 10000 nM.
Work on `Br.CN(C)S(=O)(=O)c1ccc(Sc2ccc(F)cc2CSC(=N)N)c(CSC(=N)N)c1` yielded a Papp A→B [1] of less than 0.1 ×10⁻⁶ cm/s, a Papp B→A [2] of 0.1 ×10⁻⁶ cm/s and an IC50 [3] of 950 nM. The IC50 [4] was greater than 10000 nM.
With `Br.N=C(N)SCc1cccc2c1oc1c(CSC(=N)N)cccc12` the Papp A→B [1] was less than 0.1 ×10⁻⁶ cm/s, the Papp B→A [2] was 0.2 ×10⁻⁶ cm/s and the IC50 [3] was 50 nM. It also gave an IC50 [4] greater than 10000 nM.
For `Br.N=C(N)SCc1cc(F)ccc1Oc1cc(Cl)ccc1CSC(=N)N`, the Papp A→B [1] was 0.2 ×10⁻⁶ cm/s, the Papp B→A [2] was 0.9 ×10⁻⁶ cm/s and the IC50 [3] was 340 nM. For the same compound, the IC50 [4] was greater than 10000 nM.
`COc1ccc(Sc2ccccc2CSC(=N)N)c(CSC(=N)N)c1` showed an IC50 [3] of 1440 nM and an IC50 [4] greater than 10000 nM.
Compound `Br.CS(=O)(=O)c1ccc(Sc2ccc(F)cc2CSC(=N)N)c(CSC(=N)N)c1` has a Papp A→B [1] of less than 0.1 ×10⁻⁶ cm/s, a Papp B→A [2] of 0.1 ×10⁻⁶ cm/s and an IC50 [3] of 290 nM. It also gave an IC50 [4] greater than 10000 nM.
`N=C(N)SCc1cccc2c1sc1c(CSC(=N)N)cc(F)cc12` showed an IC50 [3] of 90 nM and an IC50 [4] greater than 10000 nM.
For `N=C(N)SCc1ccccc1Oc1ccc(Cl)cc1CSC(=N)N`, the IC50 [3] was 1130 nM and the IC50 [4] was greater than 10000 nM.
With `Br.Cc1ccc(Sc2ccccc2CSC(=N)N)c(CSC(=N)N)c1` the Papp A→B [1] was 1.5 ×10⁻⁶ cm/s, the Papp B→A [2] was 1.4 ×10⁻⁶ cm/s and the IC50 [3] was 490 nM. The IC50 [4] was greater than 10000 nM.
With `Cc1ccc(CSC(=N)N)c(Sc2ccc(F)cc2CSC(=N)N)c1` the IC50 [3] was 1450 nM and the IC50 [4] was greater than 10000 nM.
Work on `N=C(N)SCc1cc(Cl)ccc1Sc1ccc(Cl)cc1CSC(=N)N` yielded an IC50 [3] of 3020 nM and an IC50 [4] greater than 10000 nM.
With `Br.N=C(N)SCc1cc(F)ccc1Sc1ccc(F)cc1CSC(=N)N` the Papp A→B [1] was 0.4 ×10⁻⁶ cm/s, the Papp B→A [2] was 0.4 ×10⁻⁶ cm/s and the IC50 [3] was 150 nM. For the same compound, the IC50 [4] was greater than 10000 nM.
`CN(c1ccccc1CSC(=N)N)c1ccccc1CSC(=N)N` showed an IC50 [3] of 730 nM and an IC50 [4] greater than 10000 nM.
With `N=C(N)SCc1ccccc1Oc1cc(Cl)ccc1CSC(=N)N` the IC50 [3] was 15000 nM and the IC50 [4] was greater than 10000 nM.
Work on `N=C(N)SCc1cc(F)ccc1Sc1c(CSC(=N)N)cccc1[N+](=O)[O-]` yielded an IC50 [3] of 4150 nM and an IC50 [4] greater than 10000 nM.
With `Br.N=C(N)SCc1cc(F)ccc1Sc1ccc(C(F)(F)F)cc1CSC(=N)N` the Papp A→B [1] was 0.1 ×10⁻⁶ cm/s, the Papp B→A [2] was 3.8 ×10⁻⁶ cm/s and the IC50 [3] was 690 nM. The IC50 [4] was greater than 10000 nM.
`N=C(N)SCc1ccccc1C(=O)c1ccc(F)cc1CSC(=N)N` showed an IC50 [3] of 580 nM and an IC50 [4] greater than 10000 nM.
For `Br.N=C(N)SCc1cc(F)ccc1Oc1cc(F)ccc1CSC(=N)N`, the Papp A→B [1] was less than 0.1 ×10⁻⁶ cm/s, the Papp B→A [2] was 0.4 ×10⁻⁶ cm/s and the IC50 [3] was 840 nM. It also gave an IC50 [4] greater than 10000 nM.
`N=C(N)SCc1cc(Cl)ccc1Oc1ccc([N+](=O)[O-])cc1CSC(=N)N` showed an IC50 [3] of 2890 nM and an IC50 [4] greater than 10000 nM.
In the case of `Br.N=C(N)SCc1ccccc1Sc1ccccc1CSC(=N)N`, the Papp A→B [1] is reported as 0.1 ×10⁻⁶ cm/s, the inhibition (Rattus norvegicus [5]) is reported as “Active” and the Papp B→A [2] is reported as 1.4 ×10⁻⁶ cm/s. For the same compound, the IC50 [3] was 180 nM, the inhibition (Rattus norvegicus [6]) was “Dose-dependent effect” and the Activity (Rattus norvegicus [7]) was “Non-toxic”. The IC50 [4] was greater than 10000 nM.
In the case of `Br.N=C(N)SCc1ccccc1Oc1ccccc1CSC(=N)N`, the Papp A→B [1] is reported as 0.1 ×10⁻⁶ cm/s, the inhibition (Rattus norvegicus [5]) is reported as “Active” and the Papp B→A [2] is reported as 0.2 ×10⁻⁶ cm/s. The IC50 [3] was 340 nM, the inhibition (Rattus norvegicus [6]) was “Dose-dependent effect” and the “fold change (FC)” value (Rattus norvegicus [8]) was 8. The inhibition (Rattus norvegicus [9]) was “Active”, the Activity (Rattus norvegicus [7]) was “Non-toxic” and the IC50 [4] was greater than 10000 nM.
`Br.N=C(N)SCc1ccccc1Sc1cc(F)c(F)cc1CSC(=N)N` gave a Papp A→B [1] of 1.3 ×10⁻⁶ cm/s, a Papp B→A [2] of 1.4 ×10⁻⁶ cm/s and an IC50 [3] of 320 nM. The IC50 [4] was greater than 10000 nM.
In the case of `Br.N=C(N)SCc1c(Br)ccc2c1sc1c(CSC(=N)N)c(Br)ccc12`, the Papp A→B [1] is reported as 4 ×10⁻⁶ cm/s, the Papp B→A [2] is reported as 2 ×10⁻⁶ cm/s and the IC50 [3] is reported as 860 nM. It also gave an IC50 [4] greater than 10000 nM.
For `Br.N=C(N)SCc1cc(F)ccc1Sc1ccc([N+](=O)[O-])cc1CSC(=N)N`, the Papp A→B [1] was 0.1 ×10⁻⁶ cm/s, the inhibition (Rattus norvegicus [5]) was “Active” and the Papp B→A [2] was 0.2 ×10⁻⁶ cm/s. The IC50 [3] was 80 nM, the inhibition (Rattus norvegicus [6]) was “Dose-dependent effect” and the inhibition (Rattus norvegicus [9]) was “Active”. The Activity (Rattus norvegicus [7]) was “Non-toxic” and the IC50 [4] was greater than 10000 nM.
For `N=C(N)SCc1ccccc1C(=O)c1cc(F)ccc1CSC(=N)N`, the IC50 [3] was 2020 nM and the IC50 [4] was greater than 10000 nM.
